Data reported in ChEMBL document CHEMBL3112482, “Nonclassical antifolates, part 5. Benzodiazepine analogs as a new class of DHFR inhibitors: synthesis, antitumor testing and molecular modeling study” (Eur J Med Chem, 2014).

What was measured:
Assay type in all cases: functional
MOLT-4 = experiment: Growth inhibition of human MOLT4 cells at 10 uM after 48 hrs; conditions: MOLT-4, 48 h, read-out: GI
Outline: (§1)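 Single-dose primary screen in the NCI 60 human tumour cell line panel, run at the NCI facility. The panel covers nine subpanels: leukaemia, non-small cell lung, colon, CNS, melanoma, ovarian, renal, prostate and breast. Read-out was percent growth of treated cells, shown as a mean graph and reported as percent growth inhibition.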

NCI-H23 = experiment: Growth inhibition of human NCI-H23 cells at 10 uM after 48 hrs; conditions: NCI-H23, 48 h, read-out: GI; outline: as §1
PC-3 = experiment: Growth inhibition of human PC3 cells at 10 uM after 48 hrs; conditions: PC-3, 48 h, read-out: GI; outline: as §1
SK-MEL-2 = experiment: Growth inhibition of human SK-MEL-2 cells at 10 uM after 48 hrs; conditions: SK-MEL-2, 48 h, read-out: GI
Outline: (§2)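 NCI 60-cell-line disease-oriented human tumor panel, single-dose primary screen at 10 µM. Data given as mean-graph percent growth of treated cells, reported as percent growth inhibition (GI %).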

[1] = Growth inhibition of human UO31 cells at 10 uM after 48 hrs; conditions: UO-31, 48 h, read-out: GI; outline: as §2
M14 = experiment: Growth inhibition of human M14 cells at 10 uM after 48 hrs; conditions: M14, 48 h, read-out: GI; outline: as §1
A498 = experiment: Growth inhibition of human A498 cells at 10 uM after 48 hrs; conditions: A498, 48 h, read-out: GI; outline: as §1
K562 = experiment: Growth inhibition of human K562 cells at 10 uM after 48 hrs; conditions: K562, 48 h, read-out: GI; outline: as §1
[2] = Growth inhibition of human UACC257 cells at 10 uM after 48 hrs; conditions: UACC-257, 48 h, read-out: GI; outline: as §2
[3] = Growth inhibition of human SF539 cells at 10 uM after 48 hrs; conditions: SF-539, 48 h, read-out: GI; outline: as §2
CCRF-CEM = experiment: Growth inhibition of human CCRF-CEM cells at 10 uM after 48 hrs; conditions: read-out: GI; outline: as §1
SK-MEL-28 = experiment: Growth inhibition of human SK-MEL-28 cells at 10 uM after 48 hrs; conditions: SK-MEL-28, 48 h, read-out: GI; outline: as §2
SW-620 = experiment: Growth inhibition of human SW620 cells at 10 uM after 48 hrs; conditions: SW-620, 48 h, read-out: GI; outline: as §2
MDA-MB-231 = experiment: Growth inhibition of human MDA-MB-231 cells at 10 uM after 48 hrs; conditions: MDA-MB-231, 48 h, read-out: GI; outline: as §1
[4] = Growth inhibition of human OVCAR4 cells at 10 uM after 48 hrs; conditions: OVCAR-4, 48 h, read-out: GI; outline: as §1
OVCAR-8 = experiment: Growth inhibition of human OVCAR8 cells at 10 uM after 48 hrs; conditions: OVCAR-8, 48 h, read-out: GI; outline: as §1
SK-OV-3 = experiment: Growth inhibition of human SKOV3 cells at 10 uM after 48 hrs; conditions: SK-OV-3, 48 h, read-out: GI; outline: as §2
[5] = Growth inhibition of human OVCAR5 cells at 10 uM after 48 hrs; conditions: OVCAR-5, 48 h, read-out: GI; outline: as §1
[6] = Growth inhibition of human RXF393 cells at 10 uM after 48 hrs; conditions: RXF 393, 48 h, read-out: GI; outline: as §1
TK-10 = experiment: Growth inhibition of human TK10 cells at 10 uM after 48 hrs; conditions: TK-10, 48 h, read-out: GI; outline: as §2
SNB-19 = experiment: Growth inhibition of human SNB19 cells at 10 uM after 48 hrs; conditions: SNB-19, 48 h, read-out: GI; outline: as §2
SNB-75 = experiment: Growth inhibition of human SNB75 cells at 10 uM after 48 hrs; conditions: SNB-75, 48 h, read-out: GI; outline: as §2
[7] = Growth inhibition of human Hs 578T cells at 10 uM after 48 hrs; conditions: read-out: GI; outline: as §1
MCF7 = experiment: Growth inhibition of human MCF7 cells at 10 uM after 48 hrs; conditions: MCF7, 48 h, read-out: GI; outline: as §1
NCI-H522 = experiment: Growth inhibition of human NCI-H522 cells at 10 uM after 48 hrs; conditions: NCI-H522, 48 h, read-out: GI; outline: as §1
MDA-MB-435 = experiment: Growth inhibition of human MDA-MB-435 cells at 10 uM after 48 hrs; conditions: MDA-MB-435, 48 h, read-out: GI; outline: as §1
SR = experiment: Growth inhibition of human SR cells at 10 uM after 48 hrs; conditions: read-out: GI; outline: as §2
DU-145 = experiment: Growth inhibition of human DU145 cells at 10 uM after 48 hrs; conditions: DU-145, 48 h, read-out: GI; outline: as §1
T47D = experiment: Growth inhibition of human T47D cells at 10 uM after 48 hrs; conditions: read-out: GI; outline: as §2
[8] = Growth inhibition of human NCI-ADR-RES cells at 10 uM after 48 hrs; conditions: read-out: GI; outline: as §1
CAKI-1 = experiment: Growth inhibition of human CAKI-1 cells at 10 uM after 48 hrs; conditions: CAKI-1, 48 h, read-out: GI; outline: as §1
[9] = Growth inhibition of human EKVX cells at 10 uM after 48 hrs; conditions: read-out: GI; outline: as §1
SF-268 = experiment: Growth inhibition of human SF268 cells at 10 uM after 48 hrs; conditions: SF-268, 48 h, read-out: GI; outline: as §2
NCI-H322M = experiment: Growth inhibition of human NCI-H322M cells at 10 uM after 48 hrs; conditions: read-out: GI; outline: as §1
COLO 205 = experiment: Growth inhibition of human COLO205 cells at 10 uM after 48 hrs; conditions: COLO 205, 48 h, read-out: GI; outline: as §1

Measured: inhibition of growth at 10 µM

COc1ccc(/C=C2\CCCc3c2nc(C)nc3-c2ccc(OC)cc2)cc1
40.5%: MDA-MB-435
< 30%: all other assays above
